Scp1 inh: Scp-1 (human) phosphatase inhibition. Q9GZU7. Recombinant Scp1, phosphopeptide, malachite green phosphate absorbance. inhibition, % at 20 µM. 0.88% of 340,000 active. AID 493091;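 active = inhibition above about 50% at 20 µM, limit read from the data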
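Times: enzyme reaction 45 min at room temperature, colour 5 min, stabilisation 30 min. Material: SCP-1 catalytic fragment, aa 76-261. Medium: Acidic Tris acetate buffer with magnesium and detergent. Signal: colorimetric free-phosphate detection, absorbance 630 nm. Read-out basis: % inhibition of SCP-1 phosphate liberation. Reagent: Phosphorylated 17-residue peptide substrate.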
NadD inh: NadD (S. aureus) enzyme inhibition; purified NadD enzyme, colorimetric absorbance read-out; inhibition, % at 20 µM; 0.78% of 360,000 active; in the data active = inhibition above about 26%
STEP block: STEP (human) phosphatase inhibition; recombinant STEP, OMFP fluorogenic substrate, fluorescence; 0.25% of 360,000 active; inhibition, % at 20 µM;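 active = inhibition at 20 µM, scaled per plate between control wells, above about 37%, limit read from the data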
Target sequence (P54829 whole entry, looked up): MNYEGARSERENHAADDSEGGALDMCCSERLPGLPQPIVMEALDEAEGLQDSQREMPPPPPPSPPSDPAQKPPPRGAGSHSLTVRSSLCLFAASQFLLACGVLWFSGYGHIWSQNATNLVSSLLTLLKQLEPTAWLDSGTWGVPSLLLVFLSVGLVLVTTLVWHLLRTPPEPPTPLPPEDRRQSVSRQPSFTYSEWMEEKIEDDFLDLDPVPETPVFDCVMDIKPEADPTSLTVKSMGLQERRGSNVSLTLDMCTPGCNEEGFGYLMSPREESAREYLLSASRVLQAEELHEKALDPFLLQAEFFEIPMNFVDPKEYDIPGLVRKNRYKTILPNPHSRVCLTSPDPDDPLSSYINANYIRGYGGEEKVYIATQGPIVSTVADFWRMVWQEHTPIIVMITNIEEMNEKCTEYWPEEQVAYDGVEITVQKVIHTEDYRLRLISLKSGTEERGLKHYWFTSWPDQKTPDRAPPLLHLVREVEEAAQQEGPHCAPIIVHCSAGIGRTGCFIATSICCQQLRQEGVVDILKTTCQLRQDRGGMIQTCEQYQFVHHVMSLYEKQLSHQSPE
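Test system: STEP tyrosine phosphatase / Reagent: OMFP at 25 µM / Doses: 20 µM, 1% DMSO / Read-out: percent inhibition scaled to no-enzyme and uninhibited-enzyme controls, plate-pattern corrected / Detection: FITC-channel fluorescence of OMFP product / Medium: Bis-Tris buffer pH 6.0, 2.5 mM DTT, 0.005% Tween 20 / Schedule: 20 min at room temperature, dark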
DNMT1 block: inhibitors of human DNMT1; P26358; DNMT1 molecular beacon, Hinp1I cleavage, fluorescence; inhibition (reported as % activation of signal), % at 10 µM; 0.83% of 360,000 active; in the data active = inhibition above about 50%
LMPTP block: blocks human LMPTP phosphatase | P24666 | AID 651560 | 0.22% of 360,000 active | inhibition, % at 20 µM | recombinant LMPTP-A, OMFP fluorogenic substrate, fluorescence intensity;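 active = compounds that cut the enzyme signal by at least half of the control window in the single-dose screen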
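Test system: LMPTP-A, protein tyrosine phosphatase of low molecular weight; Input: 0.625 nM enzyme; Incubation: 50 min dark incubation at room temperature; Signal: endpoint fluorescence intensity from OMFP dephosphorylation; Read-out basis: % inhibition versus control wells.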
SUMO1-SIM PPI: SUMO1-SIM interaction modulation | P63165 | inhibition, % at 20 µM | 0.33% of 360,000 active | SUMO1 binding to a labelled peptide, TR-FRET, 1 h; in the data active = inhibition above about 37%
Target sequence (P63165 whole entry, looked up): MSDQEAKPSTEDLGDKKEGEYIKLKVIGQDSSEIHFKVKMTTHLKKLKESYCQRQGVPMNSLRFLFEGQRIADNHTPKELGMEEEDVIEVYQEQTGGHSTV
DNMT1 interf DR: shows spectral interference in the DNMT1 beacon assay; shares compounds with DNMT1 block; molecular beacon fluorescence, spectral interference counter-screen; IC50, µM; 200 tested, under 10 active; call rule not given here
DNMT1 confirm: DNMT1 inhibition confirmation, single concentration; shares compounds with DNMT1 block; DNMT1 molecular beacon HinP1I cleavage, fluorescence; inhibition, % at 10 µM; 8% of 2,300 active; AID 602385;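 active = average inhibition of at least 30% in the single-concentration confirmation test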
Beacon interf: beacon fluorescence artifact counter-screen. shares compounds with DNMT1 block. DNMT1 molecular beacon spectral interference counterscreen, fluorescence 485/520. activation (fluorescence interference), % at 10 µM. 1% of 2,300 active. AID 602387;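 active = activation of at least 30% at 10 µM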;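 also: DNMT1 catalytic domain with a HinP1I cleavage step and a FAM/dabcyl DNA beacon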
NadD inh conf: NadD (S. aureus) inhibition, single concentration confirmation; shares compounds with NadD inh; purified S. aureus NadD, colorimetric enzyme assay; inhibition, % at 20 µM; 13% of 2,000 active; AID 624309; in the data active = inhibition mostly above about 42%, no sharp cut-off; inactive = mostly below about 42%
Of the large screens only hits and unclear results are named; the others gave an inactive call (follow-up assays come after a bar, where shown). The list is not random: actives were taken first. Their share in the collection is about 2.3%.

CCOc1ccc(OCC(=O)Nc2ccc(N3CCCCC3)cc2)cc1	none
COCc1cc(=O)n2[nH]c(-c3ccsc3-n3c(C)ccc3C)cc2n1	NadD inh 56, DNMT1 block 68, SUMO1-SIM PPI 45 | DNMT1 confirm inactive | Beacon interf inactive | NadD inh conf 43
Cc1cccc(NC(=O)CSc2cc(C)c(C#N)c3nc4ccccc4n23)c1	NadD inh 43, DNMT1 block 52 | DNMT1 confirm inactive | Beacon interf inactive | NadD inh conf inactive
NS(=O)(=O)c1cccc(C(=O)NC2CCSc3ccccc32)c1 (configuration not stated)	none
CCOC(=O)c1c2ccc(OCC(=O)N/N=C/c3ccc(C)cc3)cc2n2ccccc12	NadD inh 37, DNMT1 block 72 | DNMT1 confirm inactive | Beacon interf inactive | NadD inh conf inactive
C=CCn1c(C)cc(-c2csc(NC(=O)C3CCN(c4ncnc5sc(C)c(C)c45)CC3)n2)c1C	NadD inh 32, DNMT1 block 65 | DNMT1 confirm inactive | Beacon interf inactive | NadD inh conf inactive
N#Cc1c(NCCCO)nc(-c2ccco2)c2c1CCCC2	none
O=C(/C=C/c1ccc([N+](=O)[O-])cc1)/C=C/c1ccco1	NadD inh 38, DNMT1 block 91 (no result: Scp1 inh) | DNMT1 confirm inactive | Beacon interf inactive | NadD inh conf inactive
Cc1cc(OCC(=O)Nc2ccc(N3CCCC3)cc2)cc(C)c1Cl	NadD inh 43, DNMT1 block 71 | DNMT1 confirm inactive | Beacon interf inactive | NadD inh conf inactive
CN(c1ccccc1)c1ccc(/C=C(/CCC(=O)O)c2nc3ccccc3s2)cc1[N+](=O)[O-]	NadD inh 43, DNMT1 block 85, SUMO1-SIM PPI 39 | DNMT1 interf DR inactive | DNMT1 confirm inactive | Beacon interf inactive | NadD inh conf inactive
Cc1c(C(=O)NCc2ccc3c(c2)OCCO3)sc(=O)n1Cc1ccccc1C(F)(F)F	none (no result: Scp1 inh)
CCOc1ccc2[nH]c(=O)c(CN(CC3COCCO3)C(=O)c3ccc(C)cc3)cc2c1 (configuration not stated)	none
CC1(C)Cc2c(sc(NC(=O)C(C)(C)C)c2C#N)C(C)(C)N1	none
CC(C)Cn1c(N)c(C(=O)COC(=O)c2cc(-c3ccco3)nc3ccccc23)c(=O)n(C)c1=O	NadD inh 53, DNMT1 block 81 | DNMT1 confirm inactive | Beacon interf inactive | NadD inh conf inactive
COc1ccc(/C=N/Nc2cc(N3CCCC3)nc(N3CCCC3)n2)cc1	DNMT1 block 58.2 | DNMT1 confirm inactive | Beacon interf inactive
Cc1ccc(COC(=O)Cc2coc3cc(O)ccc23)cc1	none
O=C(Cc1cn2ccsc2n1)Nc1nc2c(s1)CN(Cc1ccccc1)CC2	NadD inh 35, DNMT1 block 56, LMPTP block 61 | DNMT1 confirm inactive | Beacon interf inactive | NadD inh conf inactive
COc1cc(/C=N/NC(=O)c2cccc([N+](=O)[O-])c2)ccc1OCc1ccccc1	none
COc1ccc(CNc2ncnc(N)n2)cc1	none
COc1ccccc1CNC(=O)COC(=O)c1cc(-c2ccco2)nc2ccccc12	Scp1 inh 83, NadD inh 46, DNMT1 block 100 | DNMT1 interf DR inactive | DNMT1 confirm inactive | Beacon interf inactive | NadD inh conf inactive
Cc1cc(C)c(S(=O)(=O)c2ccccc2C(C)C)c(=O)[nH]1	none
COC(=O)c1ccc(NC(=O)c2ccc(NC(=O)c3ccco3)cc2)cc1	DNMT1 block 58, SUMO1-SIM PPI 54 | DNMT1 confirm inactive | Beacon interf inactive
CCc1cc(CNC(=O)C2CCC(=O)N(CCc3cccc(F)c3)C2)on1 (configuration not stated)	none
O=C(CSc1nc2c(cnn2-c2ccccc2)c(=O)[nH]1)c1ccc(Cl)cc1	NadD inh 37, DNMT1 block 86 | DNMT1 interf DR inactive | DNMT1 confirm 31 | Beacon interf inactive | NadD inh conf inactive
Cc1cc(=O)n2[nH]c(-c3ccsc3-n3c(C)ccc3C)cc2n1	NadD inh 31, DNMT1 block 67 | DNMT1 confirm inactive | Beacon interf inactive | NadD inh conf inactive
CC(C)CN(C(=O)COC(=O)c1ccc(Br)o1)c1c(N)n(Cc2ccccc2)c(=O)[nH]c1=O	none
O=C1c2cc(O)c(O)cc2OC(c2ccc(O)c(O)c2)C1O (configuration not stated)	none
S=c1[nH]nc(-c2cc(-c3ccccc3)n[nH]2)n1/N=C/c1ccc(Cl)c(Cl)c1	NadD inh 30, DNMT1 block 83, SUMO1-SIM PPI 98 | DNMT1 confirm inactive | Beacon interf inactive | NadD inh conf inactive
CCOc1ccc(C=NNc2ccc(S(=O)(=O)Nc3ccccc3C(=O)O)cc2[N+](=O)[O-])cc1	NadD inh 34, DNMT1 block 85, LMPTP block 97, SUMO1-SIM PPI 110 | DNMT1 interf DR inactive | DNMT1 confirm 102 | Beacon interf inactive | NadD inh conf 76
Cc1ccc(-c2cc(NC(=O)c3ccccc3)on2)cc1	none
Cc1ccc(C(CC(=O)O)NC(=O)CN2C(=O)c3ccccc3C2=O)cc1 (configuration not stated)	none
COc1cc2c(c(OC)c1CC=C(C)C)C[C@H](c1ccc(O)cc1O)CO2	none
O=C(/C=C/c1ccco1)NC(=S)Nc1ccc(O)c(-c2nc3ccccc3s2)c1	NadD inh 47, DNMT1 block 67 | DNMT1 confirm inactive | Beacon interf inactive | NadD inh conf inactive
COc1ccc(N2CCN(C(=O)COC(=O)c3cccc(OC)c3O)CC2)cc1	none
CCOC(=O)C1(Cc2ccccc2)CCCN(Cc2ccc(OCC)c(CO)c2)C1 (configuration not stated)	none
O=C(COC(=O)c1cc(-c2ccco2)nc2ccccc12)NCc1ccc2c(c1)OCO2	NadD inh 43, DNMT1 block 77 | DNMT1 confirm inactive | Beacon interf inactive | NadD inh conf inactive

From PubChem
